Data taken from ChEMBL document CHEMBL4024779, “Novel Terminal Bipheny-Based Diapophytoene Desaturases (CrtN) Inhibitors as Anti-MRSA/VISR/LRSA Agents with Reduced hERG Activity” (J Med Chem, 2018).
Where a chain is given by its changes, count along the chain named. Calls of active or inactive are those of the source. The calls are words filed in the database; no cut-off is given here.

Key:
[1] = tested on: Nannizzia gypsea; test: In vitro antifungal activity against Microsporum gypseum after 7 days by serial dilution method; format: functional; conditions: 168 h
[2] = tested on: Staphylococcus aureus; test: In vivo anti-virulence activity against Staphylococcus aureus Newman infected in BALB/c mouse model assessed as reduction in bacterial load in kidneys at 0.1 mg bid for 4.5 days administered intraperitoneally 24 hrs prior to infection by serial dilution method; format: functional, organism-based
How it was run: (§1)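 Mice (n=10 per group) got 2.3 × 10^7 CFU S. aureus Newman by retro-orbital injection. Compound was given intraperitoneally b.i.d., either 24 h before infection (4.5 d) or 6 h after infection (3.5 d). Mice were sacrificed after 4.5 d and CFU counted in kidneys and hearts. Groups were compared by two-tailed Mann-Whitney test.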

[3] = Aqueous solubility of compound after 24 hrs by HPLC method; format: physicochemical
[4] = tested on: Staphylococcus aureus; test: In vivo anti-virulence activity against methicillin-resistant Staphylococcus aureus NRS271 infected in BALB/c mouse model assessed as reduction in bacterial load in heart at 0.1 mg bid for 4.5 days administered intraperitoneally 24 hrs prior to infection by serial dilution method; format: functional; design: scale not given: the % may be the effect or the level left
How it was run: (§2)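 Mice (n=10 per group) infected retro-orbitally with S. aureus Mu50 (1.1 × 10^9 or 1.3 × 10^9 CFU) or NRS271 (2.3 × 10^8 CFU). Compound given i.p. b.i.d., either 6 h after infection for 3.5 d or 24 h before infection for 4.5 d. Mice killed after 4.5 d; log10 CFU per organ counted in kidneys and hearts. Two-tailed Mann−Whitney test.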

[5] = tested on: Staphylococcus aureus; test: In vivo anti-virulence activity against methicillin-resistant Staphylococcus aureus NRS271 infected in BALB/c mouse model assessed as reduction in bacterial load in kidneys at 0.1 mg bid for 3.5 days administered intraperitoneally 6 hrs post infection by serial dilution method; format: functional; design: scale not given: the % may be the effect or the level left; how it was run: as §2
[6] = Inhibition of CrtN in methicillin-resistant Staphylococcus aureus NRS271 assessed as reduction in staphyloxanthin levels after 48 hrs by spectrophotometric method-based pigment inhibition assay
[7] = tested on: Staphylococcus aureus; test: In vivo anti-virulence activity against methicillin-resistant Staphylococcus aureus NRS271 infected in BALB/c mouse model assessed as reduction in bacterial load in heart at 0.4 mg bid for 3.5 days administered intraperitoneally 6 hrs post infection by serial dilution method; format: functional; design: scale not given: the % may be the effect or the level left; how it was run: as §2
[8] = tested on: HepG2; test: Cytotoxicity against human HepG2 cells after 43 hrs by Alamar blue dye-based fluorescence assay; format: cell-based; conditions: HepG2, 43 h
[9] = tested on: Staphylococcus aureus; test: In vivo anti-virulence activity against Staphylococcus aureus Newman infected in BALB/c mouse model assessed as reduction in bacterial load in kidneys at 0.4 mg bid for 3.5 days administered intraperitoneally 6 hrs post infection by serial dilution method; format: functional, organism-based; how it was run: as §1
[10] = tested on: Staphylococcus aureus; test: In vivo anti-virulence activity against methicillin-resistant Staphylococcus aureus Mu50 infected in BALB/c mouse model assessed as reduction in bacterial load in heart at 0.4 mg bid for 3.5 days administered intraperitoneally 6 hrs post infection by serial dilution method; format: functional; design: scale not given: the % may be the effect or the level left; how it was run: as §2
[11] = tested on: Staphylococcus aureus; test: In vivo anti-virulence activity against Staphylococcus aureus Newman infected in BALB/c mouse model assessed as reduction in bacterial load in heart at 0.1 mg bid for 3.5 days administered intraperitoneally 6 hrs post infection by serial dilution method; format: functional, organism-based; how it was run: as §1
[12] = tested on: Staphylococcus aureus; test: Antibacterial activity against Staphylococcus aureus Newman derived after 12 passage by broth dilution method; format: functional
[13] = target: T1, 4,4'-diapophytoene desaturase (4,4'-diaponeurosporene-forming) (Staphylococcus aureus (strain Mu50 / ATCC 700699), UniProt Q99R76); test: Inhibition of CrtN in methicillin-resistant Staphylococcus aureus Mu50 assessed as reduction in staphyloxanthin levels after 48 hrs by spectrophotometric method-based pigment inhibition assay; design: species or system Staphylococcus aureus subsp. aureus Mu50
T1 sequence (Q99R76 whole entry): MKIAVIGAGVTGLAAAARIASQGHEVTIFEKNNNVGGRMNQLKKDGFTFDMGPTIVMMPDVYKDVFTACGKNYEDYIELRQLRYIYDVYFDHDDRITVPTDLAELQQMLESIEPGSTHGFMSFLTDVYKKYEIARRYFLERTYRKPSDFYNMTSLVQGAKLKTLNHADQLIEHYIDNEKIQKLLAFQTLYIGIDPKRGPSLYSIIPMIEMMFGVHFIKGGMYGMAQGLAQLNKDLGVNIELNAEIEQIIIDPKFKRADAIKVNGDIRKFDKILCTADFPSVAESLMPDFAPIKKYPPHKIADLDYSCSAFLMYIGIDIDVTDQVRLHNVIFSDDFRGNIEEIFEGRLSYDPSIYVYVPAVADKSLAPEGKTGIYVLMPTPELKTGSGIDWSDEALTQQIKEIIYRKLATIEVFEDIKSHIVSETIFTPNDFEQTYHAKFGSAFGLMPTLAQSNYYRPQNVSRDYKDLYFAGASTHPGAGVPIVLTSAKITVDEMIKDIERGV

[14] = tested on: Staphylococcus aureus; test: In vivo anti-virulence activity against methicillin-resistant Staphylococcus aureus Mu50 infected in BALB/c mouse model assessed as reduction in bacterial load in heart at 0.1 mg bid for 4.5 days administered intraperitoneally 24 hrs prior to infection by serial dilution method; format: functional; design: scale not given: the % may be the effect or the level left
How it was run: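 Mice were challenged with 1.3 × 10^9 CFU Mu50. Compound was given intraperitoneally, either 24 h before or 6 h after infection. Log10 CFU was counted in kidneys and hearts.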

[15] = tested on: Staphylococcus aureus; test: In vivo anti-virulence activity against methicillin-resistant Staphylococcus aureus NRS271 infected in BALB/c mouse model assessed as reduction in bacterial load in heart at 0.4 mg bid for 4.5 days administered intraperitoneally 24 hrs prior to infection by serial dilution method; format: functional; design: scale not given: the % may be the effect or the level left; how it was run: as §2
[16] = target: T2, 4,4'-diapophytoene desaturase (4,4'-diaponeurosporene-forming) (Staphylococcus aureus (strain MW2), UniProt Q8NUQ6); test: Inhibition of CrtN in methicillin-resistant Staphylococcus aureus USA400 MW2 assessed as reduction in staphyloxanthin levels after 48 hrs by spectrophotometric method-based pigment inhibition assay; design: species or system Staphylococcus aureus subsp. aureus MW2
T2 sequence (Q8NUQ6 whole entry): T1 sequence (Q99R76 whole entry) with R500Q

[17] = tested on: Trichophyton mentagrophytes; test: In vitro antifungal activity against Trichophyton mentagrophytes after 7 days by serial dilution method; format: functional; conditions: 168 h
[18] = tested on: Staphylococcus aureus; test: In vivo anti-virulence activity against methicillin-resistant Staphylococcus aureus Mu50 infected in BALB/c mouse model assessed as reduction in bacterial load in kidneys at 0.1 mg bid for 4.5 days administered intraperitoneally 24 hrs prior to infection by serial dilution method; format: functional; design: scale not given: the % may be the effect or the level left; how it was run: as §2

Structure (SMILES): CN(C/C=C/c1ccc(-c2ccccc2)cc1)Cc1cccc2cc[nH]c12.Cl
- MIC80 [1]: > 64 µg/mL
- Activity [2]: inactive
- solubility at 24 h [3]: 200 µg/mL
- Activity [4]: >95%
- Activity [5]: >95%
- IC50 [6]: 10.1 nM
- Activity [7]: >95%
- IC50 [8]: 21900 nM
- Activity [9]: inactive
- Activity [10]: >95%
- Activity [11]: inactive
- IC90 [12]: 2.6 nM
- IC50 [13]: 0.4 nM
- Activity [14]: >95%
- Activity [15]: >95%
- IC50 [16]: 8 nM
- MIC80 [17]: > 64 µg/mL
- Activity [18]: >95%

Structure (SMILES): CN(C/C=C/c1ccc(-c2ccccc2)cc1)Cc1coc2ccccc12.Cl
- MIC80 [1]: 32 µg/mL
- Activity [2]: Active
- solubility at 24 h [3]: 200 µg/mL
- Activity [4]: >95%
- Activity [5]: >95%
- IC50 [6]: 5.6 nM
- Activity [7]: >95%
- IC50 [8]: 106000 nM
- Activity [9]: Active
- Activity [10]: >95%
- Activity [11]: Active
- IC90 [12]: 1.8 nM
- IC50 [13]: 0.8 nM
- Activity [14]: >95%
- Activity [15]: >95%
- IC50 [16]: 7.9 nM
- MIC80 [17]: > 64 µg/mL
- Activity [18]: >95%
